Source: PubChem (Sanford-Burnham Center for Chemical Genomics)
tim10-1 inh – inhibits growth of tim10-1 mutant yeast; S. cerevisiae tim10-1 ts strain growth, BacTiter-Glo, 24 h; inhibition, % at 20 µM; actives 2.2% (n = 330,000); AID 463190;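 active means inhibition of at least 40%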;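 further: mutant grown at 25 °C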
tim23-1 inh – inhibits growth of tim23-1 mutant yeast; S. cerevisiae tim23-1 growth, BacTiter-Glo luminescence, 24 h; inhibition, % at 20 µM; actives 1.3% (n = 330,000);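 active means growth inhibition of the mutant yeast at or above 50%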;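 further: temperature-sensitive mutant grown at 25 °C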
TIM10 inh – inhibits growth of TIM10 yeast strain; S. cerevisiae TIM10 strain growth, BacTiter-Glo luminescence, 24 h; inhibition, % at 10 µM; actives 1.4% (n = 330,000);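 active means inhibition of 40% or more at the single tested concentration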;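 further: wild-type TIM10 isogenic control strain grown at permissive 25 °C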
UPR CHOP act – activators of apoptotic arm of unfolded protein response (CHOP); actives 0.34% (n = 330,000); activation, % at 10 µM; CHO-CHOP luciferase reporter, UPR activation, luminescence; percent of tunicamycin response over DMSO baseline;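 active means at 10 µM dose, activation of 40% or more, normalized to positive control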
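Material: CHO-CHOP cells, stable luciferase reporter of PERK-eIF2a-CHOP signalling; quantity: 500 reporter cells seeded per well; buffer or medium: F12 medium containing 10% fetal bovine serum; compound: one dose, 10 µM in 0.5% DMSO; incubation: 6 h compound treatment, 37 °C; measured by: Steady-Glo luciferase luminescence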
UPR XBP1 act – activators of adaptive arm of unfolded protein response (XBP1); CHO-XBP1 luciferase reporter, IRE1-XBP1 UPR activation, luminescence; percent of tunicamycin response, DMSO as zero; actives 0.33% (n = 330,000); activation, % at 20 µM; AID 463104;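 active means versus positive control, 20 µM dose yields 30% or more activation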
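incubation = overnight seeding at 37 °C, 6 h compound treatment at 37 °C | assay system = CHO-XBP1 cells stably carrying IRE1-XBP1-driven luciferase reporter | input = 1000 cells per well | detection = luciferase luminescence | dosing = single point, 20 µM final compound, 1% DMSO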
tim23-1 confirm – confirmation of tim23-1 mutant yeast growth inhibitors. shares compounds with tim23-1 inh. S. cerevisiae tim23-1 growth, BacTiter-Glo luminescence, 24 h. inhibition, % at 20 µM. actives 83% (n = 4,400). AID 463218;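 active means inhibition above about 39% in either of two replicate wells at 20 µM, limit read from the data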;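 further: temperature-sensitive tim23-1 mutant grown at 25 °C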
A number is an active result; . = inactive; / = no result shown. Most compounds without a hit are left out; they make up all but 3.9% or so of the library.

SMILES	tim10-1 inh	tim23-1 inh	TIM10 inh	UPR CHOP act	UPR XBP1 act	tim23-1 confirm
CN1CCN(C(c2ccccn2)c2cc(Cl)c3cccnc3c2O)CC1 (centres undefined)	.	.	.	.	.	/
COC(=O)c1c(N)c2ccccc2[nH]c1=O	.	.	.	.	.	/
COc1cn(-c2ccccc2)nc1C(=O)Nc1ccc(C)cc1	.	50	.	.	.	.
COc1ccc(OCC(=O)Nc2ccc(S(=O)(=O)N3CCCC3)cc2)cc1	.	.	.	.	.	/
Cc1c(Cl)cccc1NC(=O)COC(=O)c1ccc(CN2CCCC2=O)cc1	.	.	.	.	.	/
CCOc1nc2ccccc2cc1C=O	.	72	.	.	.	59
CC(C)CCN(C(=O)c1cn2ccccc2n1)c1c(N)n(Cc2ccccc2)c(=O)[nH]c1=O	.	.	.	.	.	/
CCc1cccc(NC(=O)C2CCCN(S(=O)(=O)c3cccnc3)C2)c1 (centres undefined)	.	.	.	.	.	/
Cc1ccc(/C=N/NC(=O)c2ccc(OC3CCCC3)cc2)o1	.	58	.	.	.	55
Cc1ccc(NC(=O)c2cccc(S(=O)(=O)N3CCc4ccccc4C3)c2)nc1	.	.	.	.	.	/
CCCOc1ccc(-c2csc(N)n2)cc1[N+](=O)[O-]	.	57	.	.	.	57
O=C1CCSc2ccc(Cl)cc2N1Cc1ccccc1	.	.	.	.	.	/
COc1cccc(/C=C/C(=O)c2cccc([N+](=O)[O-])c2)c1	.	.	.	.	.	/
Cc1ccnc(Nc2nc(-c3ccc(O)cc3O)cs2)c1	.	86	.	.	.	77
COc1ccc2cc3cc(C(=O)NC4CC4)sc3nc2c1	.	.	.	.	.	/
Clc1ccc(-c2[nH]ncc2N=Nc2ccccc2)cc1	.	68	.	.	.	.
O=C(Nc1ccc(S(=O)(=O)Nc2cnc3ccccc3n2)cc1)c1cccc(OC(F)F)c1	.	.	.	.	.	/
Cc1ccc(NC(=O)CN(C)S(=O)(=O)c2cnc[nH]2)c(C)c1	.	.	.	.	.	/
O=C(N/N=C/c1cccnc1)c1ccc([N+](=O)[O-])cc1	.	.	.	.	.	/
OC[C@@H]1[C@@H](c2ccccc2)C(c2cccc(Cl)c2)=NN1c1ccccc1	.	52	.	.	.	47
Cc1ccc(S(=O)(=O)N(C)CC(=O)O/N=C(\N)c2ccccn2)cc1	.	.	.	.	.	/
CCOc1cc2c3c(c1)C(C)CC(C)(C)N3C(=O)C2=O (centres undefined)	.	50	.	.	.	55
Cc1ccccc1C(=O)NC(=S)N(C)C1CCCCC1	.	.	.	.	.	/
COc1cc(/C=C/C(=O)N2CCN(C(=O)/C=C/c3cc(OC)c(OC)c(OC)c3)CC2)cc(OC)c1OC	.	.	.	.	.	/
S=c1[nH]nc(COc2ccc(Cl)cc2)n1-c1ccc(Cl)cc1	.	51	.	.	.	41
SMILES	tim10-1 inh	tim23-1 inh	TIM10 inh	UPR CHOP act	UPR XBP1 act	tim23-1 confirm
Cc1cc(C)n(CCC(=O)N/N=C/c2c(O)ccc3ccccc23)n1	.	54	.	.	.	51
CC(=O)Oc1ccc(Oc2ccc(-c3noc(C)n3)cc2)cc1	.	.	.	.	.	/
COc1ccc(N=N/C(=C\O)C(=O)c2ccco2)cc1	.	50	.	.	.	58
COc1ccc(C)cc1NC(=O)C1CCCN(S(=O)(=O)c2ccc3c(c2)CCCN3C(C)=O)C1 (centres undefined)	.	.	.	.	.	/
Cc1ccc(C(C)NC(=S)NC2CCCCC2)cc1C (centres undefined)	.	55	.	.	.	.
CCCc1n[nH]c(=S)n1Cc1ccco1	.	.	.	.	.	/
Nc1ccc(NC(=O)c2cccc(C(=O)Nc3ccc(N)cc3Cl)c2)c(Cl)c1	.	.	.	.	.	/
COc1cccc(NCc2cc3c(C(C)(C)C)nn(-c4ccccc4)c3[nH]c2=O)c1	.	70	.	.	.	59
Cc1nc2ccccc2n1CCOc1ccccc1	.	.	.	.	.	/
CCCCCCCn1c(=O)c(C(=O)OC)c(N)c2ccccc21	.	53	.	.	.	50
Cc1[nH]c(-c2ccc(F)cc2)cc1C(=O)N1CCN(c2cccc(Cl)c2)CC1	.	54	.	.	.	.
COc1ccc(S(=O)(=O)N2CCc3ccccc3C2)cc1	.	53	.	.	.	45
CCOC(=O)/C(C#N)=C/c1cc2cc(C)c(C)cc2nc1Cl	.	62	.	.	.	70
O=C(c1ccccc1[N+](=O)[O-])n1cnc2ccccc21	.	.	.	.	.	/
Cc1cc([N+](=O)[O-])ccc1NC(=S)NC(=O)Cc1ccccc1	.	50	.	.	.	.
Cc1ccc(/C=C2\C(=O)ON=C2c2ccccc2)o1	.	53	.	.	.	53
CCN(CC)C(=O)Cn1c(=O)n(CC(=O)N2CCCCC2)c(=O)c2sccc21	.	.	.	.	.	/
COc1ccccc1CNC(=O)CCNS(=O)(=O)c1ccc2c(c1)CC(C)N2C(C)=O (centres undefined)	.	.	.	.	.	/
O=C(C(Cc1ccccc1)n1cccc1)N1CCCCC1 (centres undefined)	.	.	.	.	.	/
COc1ccc(-c2c(NC(=O)c3ccco3)oc3c(C)cccc3c2=O)cc1	.	51	.	.	.	43
O=C1CS/C(=C/C(=O)c2ccccc2)N1	.	.	.	.	.	/
COc1ccc(/C=C(\NC(=O)c2ccccc2)C(=O)NCc2ccco2)cc1OC	.	.	.	.	.	/
Cc1cccc(NC(=O)c2cnc3ccccn3c2=O)c1	.	61	.	.	.	55
CCOC(=O)c1c(NS(C)(=O)=O)sc2c1CCC(C)C2 (centres undefined)	.	57	.	.	.	40
CCc1ccc(OCC(=O)N/N=C(\C)c2ccc3c(c2)OCCO3)cc1	.	.	.	.	.	/
SMILES	tim10-1 inh	tim23-1 inh	TIM10 inh	UPR CHOP act	UPR XBP1 act	tim23-1 confirm
Cn1c(=O)c2sccc2n2c(CCCC(=O)NCc3ccc(F)cc3)nnc12	.	.	.	.	.	/
O=C(/C=C/c1ccccc1Cl)Nc1ccccc1	.	65	.	.	.	58
Cn1nnnc1Sc1ncnc2scc(-c3cccc(C(F)(F)F)c3)c12	.	53	.	.	.	46
O=C(CCNC(=O)c1ccccc1Cl)Nc1nc(-c2ccc(F)cc2)cs1	.	.	.	.	.	/
COc1cc(OC)cc(-c2sc3ccc(OC)cc3c2-c2ccc(OCCN3CCCCC3)cc2)c1	.	52	.	.	.	.
Cc1ccsc1C(=O)OC(C)C(=O)Nc1ccc(Cl)cn1 (centres undefined)	.	.	.	.	.	/
O=C(Nc1ccc(Nc2ccccc2)cc1)c1ccccc1	.	56	.	.	.	60
